target: T1, OR5K1 (Homo sapiens) (UniProt Q8NHB7); settings: stereoisomer not certain
T1 sequence (whole entry): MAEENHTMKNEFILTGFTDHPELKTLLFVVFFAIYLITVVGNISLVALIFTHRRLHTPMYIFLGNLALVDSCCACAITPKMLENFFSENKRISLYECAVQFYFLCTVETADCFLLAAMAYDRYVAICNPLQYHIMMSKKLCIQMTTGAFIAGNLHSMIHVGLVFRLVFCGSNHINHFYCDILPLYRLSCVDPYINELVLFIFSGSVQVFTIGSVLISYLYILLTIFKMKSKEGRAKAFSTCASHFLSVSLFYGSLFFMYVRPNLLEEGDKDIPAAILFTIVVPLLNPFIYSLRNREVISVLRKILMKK
How it was run: (§1)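 Values were gathered from published papers (main text and supplementary material), with extra details requested from the original authors when needed, and checked for typos and inconsistencies. Each receptor–molecule pair is called responsive (active) if the original authors judged the measured signal statistically different from baseline, and non-responsive (inactive) otherwise. Assay methods varied by source, often transient mammalian cell-line luciferase assays. Recorded details include cell line, G-protein, co-transfected protein and tags.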

SMILES	odorant receptor agonist call
CCC(C)CCC(=O)[O-] (configuration not stated)	inactive
CCCCC(C)CCC(=O)O (configuration not stated)	inactive
CCCCC=CC=CC=O	inactive
C=Cc1ccc(O)cc1	inactive
CCC(C)CO (configuration not stated)	inactive
COc1cnccn1	active
Cc1nccnc1C	active
COC1=C(C)OC(C)C1=O (configuration not stated)	active
CCC(C)c1nccnc1OC (configuration not stated)	active
CCc1ncc(C)nc1CC	active
CCc1nccnc1C(C)=O	active
CCCC(=O)C(C)CC (configuration not stated)	inactive
CC(C)CCO	inactive
CCCCCC=CC=CC=O	inactive
CC(=O)OCC=Cc1ccccc1	inactive
CC(=O)c1cnccn1	active
SCCc1ccccc1	inactive
CCCCC1OC(=O)CC1C (configuration not stated)	inactive
COc1nccnc1CC(C)C	active
CC1CCc2nccnc21 (configuration not stated)	active

SMILES	odorant receptor agonist call
C=Cc1cnccn1	active
COc1nccnc1C(C)C	active
CC(=O)c1nccnc1C	active
CC1=CCC(C(C)C)C=C1 (configuration not stated)	inactive
CC(=O)C=CC1=C(C)CCCC1(C)C	inactive
CCCCCCCC(C)=O	inactive
CCCCC(=O)O	inactive
CCc1nccnc1C	active
CCC(=O)C(C)=O	inactive
Cc1cnc(C)cn1	active
CC1=CCC2CC1C2(C)C (configuration not stated)	inactive
Cc1occc1S	inactive
CCc1nccnc1CC	active
CSSSC	inactive
Cc1cnccn1	active
CCCC1CCCC(=O)O1 (configuration not stated)	inactive
CCCC(=O)OCC	inactive
CCCC(S)CCO (configuration not stated)	inactive
Cc1cncc(C)n1	active
CCc1nccnc1OC	active

target: T2, OR5K2 (Homo sapiens) (UniProt Q8NHB8); settings: stereoisomer not certain
T2 sequence (whole entry): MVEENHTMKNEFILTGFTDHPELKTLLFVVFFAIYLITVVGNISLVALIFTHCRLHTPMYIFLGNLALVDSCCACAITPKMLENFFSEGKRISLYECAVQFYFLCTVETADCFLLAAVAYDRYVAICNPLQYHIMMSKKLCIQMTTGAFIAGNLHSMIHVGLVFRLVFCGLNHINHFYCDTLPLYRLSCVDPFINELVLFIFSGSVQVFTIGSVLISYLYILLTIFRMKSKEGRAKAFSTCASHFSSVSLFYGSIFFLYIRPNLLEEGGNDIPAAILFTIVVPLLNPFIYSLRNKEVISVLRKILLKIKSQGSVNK
How it was run: as §1

SMILES	odorant receptor agonist call
COc1cnccn1	inactive
Cc1nccnc1C	inactive
CCC(C)c1nccnc1OC (configuration not stated)	inactive
CCc1ncc(C)nc1CC	inactive
CCc1nccnc1C(C)=O	inactive
CC(=O)c1cnccn1	inactive
COc1nccnc1CC(C)C	inactive
CC1CCc2nccnc21 (configuration not stated)	inactive
C=Cc1cnccn1	inactive
COc1nccnc1C(C)C	inactive
CC(=O)c1nccnc1C	inactive
CCc1nccnc1C	inactive
Cc1cnc(C)cn1	inactive
CCc1nccnc1CC	inactive
Cc1cnccn1	inactive
Cc1cncc(C)n1	inactive
CCc1nccnc1OC	inactive

From the M2OR odorant receptor database
